Measurements taken from ChEMBL document CHEMBL1255417, “Correlation between in vitro activity of posaconazole and in vivo efficacy against Rhizopus oryzae infection in mice” (Antimicrob Agents Chemother, 2010).
Converted amounts (≈) assume the structure as drawn. The source made the active and inactive calls. The rule behind the calls is not given here.

Tests used:
[1] = test system: Rhizopus arrhizus; test: Antifungal activity against drug-intermediate Rhizopus oryzae UTHSC 05-3032 by broth microdilution method; assay type: functional
In short: (§1)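 Broth microdilution MIC in µg/ml, run per the CLSI (formerly NCCLS) guideline for filamentous fungi, M38-A2.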

[2] = test system: Rhizopus arrhizus; test: Antifungal activity against drug-susceptible Rhizopus oryzae UTHSC 06-731 at 5 ug by disk diffusion assay; assay type: functional; conditions: read-out: DIZ
[3] = test system: Rhizopus arrhizus; test: Antifungal activity against drug-susceptible Rhizopus oryzae UTHSC 02-439 by broth microdilution method; assay type: functional; in short: as §1
[4] = test system: Rhizopus arrhizus; test: Antifungal activity against drug-intermediate Rhizopus oryzae infected in OF1 mouse assessed as mouse survival at 30 mg/kg, po bid treated 24 hrs after fungal infection; assay type: functional
In short: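 Survival model in male OF1 mice, 30 g. Mice were immunosuppressed 1 day before infection with cyclophosphamide 200 mg/kg i.p. plus 5-fluorouracil 150 mg/kg i.v., then infected i.v. via lateral tail vein with 2 × 10^4 CFU in 0.2 ml saline. Oral gavage at 10, 20 or 30 mg/kg BID began 24 h post-challenge for 7 days. Ceftazidime 5 mg/day s.c. was given days 1–7. Groups of 10 were checked daily for 20 days; untreated controls.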

[5] = test system: Rhizopus arrhizus; test: Antifungal activity against drug-intermediate Rhizopus oryzae UTHSC 05-114 by broth microdilution method; assay type: functional; in short: as §1
[6] = test system: Rhizopus arrhizus; test: Antifungal activity against drug-susceptible Rhizopus oryzae UTHSC 03-299 at 5 ug by disk diffusion assay; assay type: functional; conditions: read-out: DIZ
In short: (§2)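 Neo-Sensitabs tablet diffusion on Mueller-Hinton agar, following guidelines for molds; 9 mm tablets containing 5 µg posaconazole; inhibition zone diameter measured in mm; zone breakpoints applied at 24 h.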

[7] = test system: Rhizopus arrhizus; test: Antifungal activity against drug-susceptible Rhizopus oryzae UTHSC 06-4152 by broth microdilution method; assay type: functional
In short: (§3)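 Posaconazole MIC in ug/ml, determined by broth microdilution following the CLSI guidelines for moulds (M38-A2).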

[8] = test system: Rhizopus arrhizus; test: Antifungal activity against drug-susceptible Rhizopus oryzae UTHSC 03-1826 after 24 to 48 hrs; assay type: functional
[9] = test system: Rhizopus arrhizus; test: Antifungal activity against drug-intermediate Rhizopus oryzae UTHSC 05-114 at 5 ug by disk diffusion assay; assay type: functional; conditions: read-out: DIZ
In short: (§4)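 Neo-Sensitabs tablet diffusion on Mueller-Hinton agar, following the guidelines for molds. Tablets were 9 mm in diameter and held 5 µg of drug. The read-out was inhibition zone diameter in mm.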

[10] = test system: Rhizopus arrhizus; test: Antifungal activity against drug-susceptible Rhizopus oryzae UTHSC 03-2970 at 5 ug by disk diffusion assay; assay type: functional; conditions: read-out: DIZ; in short: as §4
[11] = test system: Rhizopus arrhizus; test: Antifungal activity against drug-susceptible Rhizopus oryzae UTHSC 04-443 by broth microdilution method; assay type: functional
In short: (§5)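 CLSI broth microdilution for filamentous fungi (M38-A2); MIC recorded in µg/ml against clinical isolates; breakpoints applied at 24 h.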

[12] = test system: Rhizopus arrhizus; test: Antifungal activity against drug-intermediate Rhizopus oryzae UTHSC 04-3109 after 24 to 48 hrs; assay type: functional
[13] = test system: Rhizopus arrhizus; test: Antifungal activity against drug-intermediate Rhizopus oryzae UTHSC 04-3109 at 5 ug by disk diffusion assay; assay type: functional; conditions: read-out: DIZ; in short: as §4
[14] = test system: Rhizopus arrhizus; test: Antifungal activity against drug-susceptible Rhizopus oryzae UTHSC 06-2374 by broth microdilution method; assay type: functional; in short: as §3
[15] = test system: Rhizopus arrhizus; test: Antifungal activity against drug-susceptible Rhizopus oryzae UTHSC 06-1351 after 24 to 48 hrs; assay type: functional
In short: (§6)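 Minimum fungicidal concentration taken from the broth microdilution plates. From each well with complete inhibition (optically clear), 20 ul is plated on potato dextrose agar. Plates are incubated at 35°C for 24 to 48 h. The MFC is the lowest drug concentration giving no growth.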

[16] = test system: Rhizopus arrhizus; test: Antifungal activity against drug-susceptible Rhizopus oryzae UTHSC 02-2882 at 5 ug by disk diffusion assay; assay type: functional; conditions: read-out: DIZ; in short: as §4
[17] = test system: Rhizopus arrhizus; test: Antifungal activity against drug-susceptible Rhizopus oryzae UTHSC 04-1241 after 24 to 48 hrs; assay type: functional
In short: (§7)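 Minimum fungicidal concentration: 20 µl from each microdilution well showing complete inhibition (optically clear) plated on potato dextrose agar, incubated 35°C for 24 to 48 h; MFC taken as lowest drug concentration giving no growth.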

[18] = test system: Rhizopus arrhizus; test: Antifungal activity against drug-susceptible Rhizopus oryzae UTHSC 03-112 by broth microdilution method; assay type: functional; in short: as §1
[19] = test system: Rhizopus arrhizus; test: Antifungal activity against drug-susceptible Rhizopus oryzae UTHSC 05-2447 after 24 to 48 hrs; assay type: functional; in short: as §7
[20] = test system: Rhizopus arrhizus; test: Antifungal activity against drug-susceptible Rhizopus oryzae UTHSC 06-89 after 24 to 48 hrs; assay type: functional
[21] = test system: Rhizopus arrhizus; test: Antifungal activity against drug-susceptible Rhizopus oryzae UTHSC 03-511 infected in OF1 mouse assessed as reduction in kidney fungal load at 10-30 mg/kg, po bid; assay type: functional, organism-based
In short: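 Immunosuppressed male OF1 mice (cyclophosphamide 200 mg/kg i.p. plus 5-fluorouracil 150 mg/kg i.v., day −1) infected i.v. with 2 × 10^4 CFU; oral gavage twice daily from 24 h post-challenge; 10 mice/group killed day 4; kidneys homogenized in 2 ml saline, 10-fold dilutions plated on potato dextrose agar, 24 h at 35°C for CFU.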

[22] = test system: Rhizopus arrhizus; test: Antifungal activity against drug-susceptible Rhizopus oryzae UTHSC 03-511 by broth microdilution method; assay type: functional; in short: as §5
[23] = test system: Rhizopus arrhizus; test: Antifungal activity against drug-susceptible Rhizopus oryzae UTHSC 05-2975 at 5 ug by disk diffusion assay; assay type: functional; conditions: read-out: DIZ
In short: (§8)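 Neo-Sensitabs tablet diffusion on Mueller-Hinton agar, run per the mould guidelines. Tablets are 9 mm in diameter and carry 5 ug posaconazole. The read-out is the inhibition zone diameter in mm.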

[24] = test system: Rhizopus arrhizus; test: Antifungal activity against drug-susceptible Rhizopus oryzae UTHSC 06-329 after 24 to 48 hrs; assay type: functional; in short: as §6
[25] = test system: Serum; test: Drug level in human serum at 400 mg, po bid; assay type: ADME, organism-based; conditions: in vivo
[26] = test system: Rhizopus arrhizus; test: Antifungal activity against drug-susceptible Rhizopus oryzae UTHSC 06-2457 by broth microdilution method; assay type: functional; in short: as §3
[27] = test system: Rhizopus arrhizus; test: Antifungal activity against drug-susceptible Rhizopus oryzae UTHSC 06-329 at 5 ug by disk diffusion assay; assay type: functional; conditions: read-out: DIZ; in short: as §8
[28] = test system: Rhizopus arrhizus; test: Antifungal activity against drug-intermediate Rhizopus oryzae UTHSC 03-285 after 24 to 48 hrs; assay type: functional
[29] = test system: Rhizopus arrhizus; test: Antifungal activity against drug-susceptible Rhizopus oryzae UTHSC 04-278 after 24 to 48 hrs; assay type: functional; in short: as §7
[30] = test system: Rhizopus arrhizus; test: Antifungal activity against drug-susceptible Rhizopus oryzae UTHSC 06-1080 at 5 ug by disk diffusion assay; assay type: functional; conditions: read-out: DIZ; in short: as §8
[31] = test system: Rhizopus arrhizus; test: Antifungal activity against drug-susceptible Rhizopus oryzae UTHSC 04-2459 after 24 to 48 hrs; assay type: functional; in short: as §7
[32] = test system: Rhizopus arrhizus; test: Antifungal activity against drug-intermediate Rhizopus oryzae UTHSC 03-285 at 5 ug by disk diffusion assay; assay type: functional; conditions: read-out: DIZ; in short: as §4
[33] = test system: Rhizopus arrhizus; test: Antifungal activity against drug-susceptible Rhizopus oryzae UTHSC 04-443 at 5 ug by disk diffusion assay; assay type: functional; conditions: read-out: DIZ; in short: as §2
[34] = test system: Rhizopus arrhizus; test: Antifungal activity against drug-susceptible Rhizopus oryzae UTHSC 03-228 by broth microdilution method; assay type: functional; in short: as §1
[35] = test system: Rhizopus arrhizus; test: Antifungal activity against drug-susceptible Rhizopus oryzae UTHSC 06-4035 at 5 ug by disk diffusion assay; assay type: functional; conditions: read-out: DIZ; in short: as §8
[36] = test system: Rhizopus arrhizus; test: Antifungal activity against drug-intermediate Rhizopus oryzae UTHSC 05-114 after 24 to 48 hrs; assay type: functional
[37] = test system: Rhizopus arrhizus; test: Antifungal activity against drug-susceptible Rhizopus oryzae UTHSC 04-2459 at 5 ug by disk diffusion assay; assay type: functional; conditions: read-out: DIZ; in short: as §2
[38] = test system: Rhizopus arrhizus; test: Antifungal activity against drug-susceptible Rhizopus oryzae UTHSC 04-278 at 5 ug by disk diffusion assay; assay type: functional; conditions: read-out: DIZ; in short: as §2

## CC[C@@H]([C@H](C)O)n1ncn(-c2ccc(N3CCN(c4ccc(OC[C@@H]5CO[C@@](Cn6cncn6)(c6ccc(F)cc6F)C5)cc4)CC3)cc2)c1=O [POSACONAZOLE]
[1]
  MIC: 2 µg/mL (≈ 2.85 µM)
[2]
  zone of inhibition at 5 µg/disc: 17 mm
[3]
  MIC: 0.25 µg/mL (≈ 0.357 µM)
[4]
  Activity: 10%
[5]
  MIC: 2 µg/mL (≈ 2.85 µM)
[6]
  zone of inhibition at 5 µg/disc: 15 mm
[7]
  MIC: 0.25 µg/mL (≈ 0.357 µM)
[8]
  MFC: 0.5 µg/mL (≈ 0.713 µM)
[9]
  zone of inhibition at 5 µg/disc: 15 mm
[10]
  zone of inhibition at 5 µg/disc: 20 mm
[11]
  MIC: 0.5 µg/mL (≈ 0.713 µM)
[12]
  MFC: > 16 µg/mL
[13]
  zone of inhibition at 5 µg/disc: 14 mm
[14]
  MIC: 0.5 µg/mL (≈ 0.713 µM)
[15]
  MFC: 0.5 µg/mL (≈ 0.713 µM)
[16]
  zone of inhibition at 5 µg/disc: 22 mm
[17]
  MFC: 0.5 µg/mL (≈ 0.713 µM)
[18]
  MIC: 0.5 µg/mL (≈ 0.713 µM)
[19]
  MFC: 1 µg/mL (≈ 1.43 µM)
[20]
  MFC: 1 µg/mL (≈ 1.43 µM)
[21]
  Activity: Active
[22]
  MIC: 0.25 µg/mL (≈ 0.357 µM)
[23]
  zone of inhibition at 5 µg/disc: 20 mm
[24]
  MFC: 0.5 µg/mL (≈ 0.713 µM)
[25]
  Drug uptake: < 1 µg/mL
[26]
  MIC: 1 µg/mL (≈ 1.43 µM)
[27]
  zone of inhibition at 5 µg/disc: 20 mm
[28]
  MFC: > 16 µg/mL
[29]
  MFC: > 16 µg/mL
[30]
  zone of inhibition at 5 µg/disc: 18 mm
[31]
  MFC: 0.5 µg/mL (≈ 0.713 µM)
[32]
  zone of inhibition at 5 µg/disc: 15 mm
[33]
  zone of inhibition at 5 µg/disc: 22 mm
[34]
  MIC: 0.25 µg/mL (≈ 0.357 µM)
[35]
  zone of inhibition at 5 µg/disc: 17 mm
[36]
  MFC: 16 µg/mL (≈ 22.8 µM)
[37]
  zone of inhibition at 5 µg/disc: 18 mm
[38]
  zone of inhibition at 5 µg/disc: 18 mm
